Compound activity from PubChem.
Shown are actives, neighbours in structure and some others; about 1.6% of the full set was active somewhere.
MBD2 inh – MBD2-methylated oligo binding inhibition | TR-FRET, MBD2 binding to methylated oligonucleotide | inhibition, % at 4.4 µM | hit rate 0.31% among 370,000; in the data active = inhibition above about 13%
LEDGF integ inh – blocks HIV-1 LEDGF/p75-dependent DNA integration; TR-FRET IN-LEDGF/p75 DNA integration, Eu/Cy5; inhibition, % at 3.7 µM; hit rate 0.64% among 370,000; AID 743269;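 active = inhibition above the screen-wide mean plus 3 SD, cut at about 13% in these data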;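 also: signal is the Cy5 over europium emission ratio at 671 and 618 nm; 0% = plate median of compound wells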
TDP2 absorb – blocks human TDP2 phosphodiesterase activity; O95551; recombinant TDP2, T5PNP hydrolysis, p-nitrophenol absorbance 415 nm; inhibition, % at 12.8 µM; hit rate 0.34% among 370,000; AID 720702;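 active = inhibition above the mean of all tested compounds plus 3 SD, set per campaign, cut at about 25% in these data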;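 also: 0% = DMSO with enzyme and 100% = buffer with substrate but no TDP2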
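Test system: Human TDP2 enzyme | Reagent: 5 mM T5PNP | Compound dosing: 12.8 µM single point, 1% DMSO | Incubation: Enzyme reaction with compound for 2 h at 37 °C | Technique: p-Nitrophenol epi absorbance | Read-out: % inhibition relative to enzyme-containing and enzyme-free wells | Benchmarks: High control without enzyme, low control DMSO plus TDP2 | Replicates: Singlicate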
UHRF1 MBD2 ctr – UHRF1 methyl-DNA binding inhibition; hit rate 0.75% among 370,000; UHRF1 binding to methylated oligo, TR-FRET; Q96T88; inhibition, % at 4.4 µM; in the data active = inhibition above about 21%;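 also: UHRF1 SRA domain binding a hemimethylated CpG hairpin DNA probe; 0% = median of test compound wells and 100% = reference inhibitor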
Target sequence (Q96T88 whole entry, looked up, the tested form may be a part): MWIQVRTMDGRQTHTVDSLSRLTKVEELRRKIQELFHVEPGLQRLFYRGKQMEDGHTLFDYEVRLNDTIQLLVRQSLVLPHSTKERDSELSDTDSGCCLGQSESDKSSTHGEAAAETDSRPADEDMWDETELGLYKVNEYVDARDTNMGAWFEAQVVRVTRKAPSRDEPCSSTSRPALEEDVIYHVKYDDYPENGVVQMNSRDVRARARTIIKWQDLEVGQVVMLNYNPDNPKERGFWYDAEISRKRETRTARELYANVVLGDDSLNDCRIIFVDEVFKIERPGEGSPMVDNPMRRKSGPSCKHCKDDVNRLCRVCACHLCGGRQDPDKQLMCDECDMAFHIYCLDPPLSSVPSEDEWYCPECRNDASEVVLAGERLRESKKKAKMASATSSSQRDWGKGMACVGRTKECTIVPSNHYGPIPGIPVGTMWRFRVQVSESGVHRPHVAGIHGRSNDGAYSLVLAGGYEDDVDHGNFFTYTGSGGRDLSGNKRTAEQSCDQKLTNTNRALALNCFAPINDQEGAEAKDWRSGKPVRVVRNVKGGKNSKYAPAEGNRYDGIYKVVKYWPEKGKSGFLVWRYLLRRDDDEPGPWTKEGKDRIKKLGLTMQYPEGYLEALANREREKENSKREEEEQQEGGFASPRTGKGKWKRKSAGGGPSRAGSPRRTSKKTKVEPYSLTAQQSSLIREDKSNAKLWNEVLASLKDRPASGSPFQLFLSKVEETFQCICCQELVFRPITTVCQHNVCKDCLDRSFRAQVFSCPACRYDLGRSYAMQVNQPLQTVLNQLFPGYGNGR
Starred values were filed as active, the others as inactive.

SMILES	MBD2 inh	LEDGF integ inh	TDP2 absorb	UHRF1 MBD2 ctr
COc1cccc(-c2nnc(SCC(=O)Nc3ccc(OCc4ccccc4)cc3)n2Cc2ccco2)c1	-2	0	1	-2
CC(=O)Nc1ccc(S(=O)(=O)Nc2cccc(-c3csc(C)n3)c2)cc1	-4	0	4	-1
CCOc1ccc(Cl)cc1-c1cc(C(=O)NCc2cc(C(F)(F)F)cc(C(F)(F)F)c2)[nH]n1	7	3	-5	45*
C=C(NC(=O)C(=C)NC(=O)c1csc(C2=NC3c4csc(n4)C4NC(=O)c5csc(n5)C(C(C)(O)C(C)O)NC(=O)C5CSC(=N5)/C(=C/C)NC(=O)C(C(C)O)NC(=O)c5csc(n5)C3(CC2)NC(=O)C(C)NC(=O)C(=C)NC(=O)C(=C)NC(=O)C(C(C)C)NC2C=Cc3c(C(C)O)cc(nc3C2O)C(=O)OC4C)n1)C(N)=O (stereo not drawn)	7	32*	5	-2
COc1cccc(CC(=O)N2CCC(CCC(=O)Nc3cccc(OC)c3)CC2)c1	-2	-1	5	-2
Cc1cc(O)cc(=O)n1-c1cc(Cl)cc(Cl)c1	-2	5	-1	1
CCC(=O)Nc1ccc(NC(=S)NC(=O)/C=C/c2ccco2)cc1	1	5	9	-1
Cc1ccc(CCNC(=O)CCS(=O)(=O)c2ccc(Br)cc2)cc1	8	4	8	24*
C[C@H]1COc2cc(N3CC[C@H](O)C3)ccc2S(=O)(=O)N1	2	-5	-8	62*
Oc1cc(O)c(CN2CCOCC2)cc1CN1CCOCC1	-1	7	0	4
CC(C)CCNCC(O)CON=C1c2ccccc2-c2ccccc21 (stereo not drawn)	-2	-10	-14	25*
CC(CN1CCCCC1)C(=O)NN (stereo not drawn)	4	3	-2	21*
Brc1ccc(-c2nn3c(-c4ccccc4)nnc3s2)cc1	-2	-1	-6	-5
O=C(Cn1nc(-c2ccccc2)ccc1=O)NCCc1cccc(F)c1	-5	-2	0	1
COc1ccc(C(CCOC(=O)Oc2ccccc2)c2cc(OC)cc(OC)c2)cc1 (stereo not drawn)	-1	4	-6	-1
COc1cc(CNC(C)c2ccccc2)cc(Br)c1OCc1ccccc1 (stereo not drawn)	-1	2	8	-1
O=C(CSc1nc2ccccc2c(=O)n1-c1ccccc1)N1CCc2ccccc2C1	7	0	4	28*
O=C1CC(c2ccccc2)Oc2cc(O)cc(O)c21 (stereo not drawn)	-3	-1	-2	0
CCCC[C@@H](CCCc1ccc(F)cc1)CCC(=O)N(c1ccccc1)c1ccccc1	2	-4	5	2
O=S(=O)(Nc1cc(Sc2cccc3cccnc23)c(O)c2ccccc12)c1ccc(F)cc1	-37	24*	24	-15
Cc1ccc(NC(=O)CN(C)c2ccc(S(=O)(=O)N3CCCC3)cn2)cc1	-1	-4	0	2
COc1ccc2c(c1)c(=O)oc1cc(OCC(=O)NC3CCCCC3)ccc12	10	5	-12	25*
COC(=O)[C@]12CCCCC=C1N(Cc1ccc(OC)cc1)C(=O)[C@@H]2CC(=O)NCc1ccccc1	-2	-4	-4	1
CCCCCn1c(=O)[nH]c2cc(C(=O)N3CCN(CC)CC3)ccc2c1=O	13	3	3	25*
S=C(N/N=C/c1ccc2ncccc2c1)Nc1ccccc1	-1	0	1	32*
SMILES	MBD2 inh	LEDGF integ inh	TDP2 absorb	UHRF1 MBD2 ctr
CCOC(=O)[C@]12CCCC3=C1N(CCC3)C(=O)[C@@H](CC(=O)NCc1ccc(OC)c(OC)c1)C2	3	4	-2	3
CCOc1ccccc1N1CCN(C(=O)[C@@H]2CCCN2C2=NS(=O)(=O)c3ccccc32)CC1	4	-5	4	40*
Nc1ccc(-n2nc3ccccc3n2)cc1	-4	2	10	-3
O=C(NC(=S)NC1CCSC1=O)c1cccs1 (stereo not drawn)	-3	-2	-2	50*
COc1cc2c(cc1OC)C(C1C(=O)CC(C)CC1=O)N(C(=O)CCl)CC2 (stereo not drawn)	-5	2	-3	32*
CCOc1ccc(NC(=O)CN(C)C(=O)c2ccccc2Cc2ccccc2)cc1OCC	5	3	1	21*
Cc1cccc(N2CCN(C(=O)C3CCN(S(=O)(=O)c4cccc5nsnc45)CC3)CC2C)c1 (stereo not drawn)	5	-2	-4	-1
CCOc1ccc(S(=O)(=O)N2CCCC(C(=O)NCC3CCCO3)C2)cc1Cl (stereo not drawn)	-5	-1	7	83*
COCCNC(=S)Nc1ccc(S(=O)(=O)Nc2cnc3ccccc3n2)cc1	1	-2	-3	37*
O=C(Nc1cc(Cl)ccc1F)C1CCCN1S(=O)(=O)c1cccc2cccnc12 (stereo not drawn)	1	4	8	1
